From ChEMBL document CHEMBL1148546, “3-Arylpiperazinylethyl-1H-pyrrolo[2,3-d]pyrimidine-2,4(3H,7H)-dione derivatives as novel, high-affinity and selective alpha(1)-adrenoceptor ligands” (Bioorg Med Chem Lett, 2006)

Tests used:
[1] = molecular target: T1, Adrenergic receptor alpha-1 (Homo sapiens, UniProt P35348+P25100+P35368); test: Binding affinity to adrenergic alpha-1 receptor; format: protein assay
T1 sequence (P35348 whole entry): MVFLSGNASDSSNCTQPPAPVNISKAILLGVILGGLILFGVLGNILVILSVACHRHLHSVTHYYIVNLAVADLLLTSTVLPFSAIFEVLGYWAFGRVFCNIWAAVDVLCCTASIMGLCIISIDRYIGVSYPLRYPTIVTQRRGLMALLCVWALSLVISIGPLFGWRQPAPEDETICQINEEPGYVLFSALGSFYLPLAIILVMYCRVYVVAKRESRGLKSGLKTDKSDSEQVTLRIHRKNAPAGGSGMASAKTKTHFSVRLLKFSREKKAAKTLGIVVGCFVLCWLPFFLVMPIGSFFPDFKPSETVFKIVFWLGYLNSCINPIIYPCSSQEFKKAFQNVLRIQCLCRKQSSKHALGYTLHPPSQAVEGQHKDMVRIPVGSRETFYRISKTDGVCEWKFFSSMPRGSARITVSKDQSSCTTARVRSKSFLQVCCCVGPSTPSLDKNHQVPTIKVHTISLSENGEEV
T1 sequence (P25100 whole entry): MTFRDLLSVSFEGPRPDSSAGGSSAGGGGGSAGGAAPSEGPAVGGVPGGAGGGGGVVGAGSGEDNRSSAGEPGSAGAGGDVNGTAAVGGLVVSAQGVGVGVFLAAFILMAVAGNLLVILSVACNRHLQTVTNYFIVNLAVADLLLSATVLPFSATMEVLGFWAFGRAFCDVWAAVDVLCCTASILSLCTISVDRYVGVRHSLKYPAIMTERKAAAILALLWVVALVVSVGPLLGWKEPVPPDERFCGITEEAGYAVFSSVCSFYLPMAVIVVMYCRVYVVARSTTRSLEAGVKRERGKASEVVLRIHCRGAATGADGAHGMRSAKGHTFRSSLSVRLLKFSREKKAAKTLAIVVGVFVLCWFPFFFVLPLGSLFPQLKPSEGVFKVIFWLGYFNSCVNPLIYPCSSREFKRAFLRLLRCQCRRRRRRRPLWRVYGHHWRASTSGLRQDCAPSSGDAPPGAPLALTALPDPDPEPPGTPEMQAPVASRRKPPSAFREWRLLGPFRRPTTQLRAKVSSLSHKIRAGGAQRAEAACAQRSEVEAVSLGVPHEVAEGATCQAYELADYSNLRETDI
T1 sequence (P35368 whole entry): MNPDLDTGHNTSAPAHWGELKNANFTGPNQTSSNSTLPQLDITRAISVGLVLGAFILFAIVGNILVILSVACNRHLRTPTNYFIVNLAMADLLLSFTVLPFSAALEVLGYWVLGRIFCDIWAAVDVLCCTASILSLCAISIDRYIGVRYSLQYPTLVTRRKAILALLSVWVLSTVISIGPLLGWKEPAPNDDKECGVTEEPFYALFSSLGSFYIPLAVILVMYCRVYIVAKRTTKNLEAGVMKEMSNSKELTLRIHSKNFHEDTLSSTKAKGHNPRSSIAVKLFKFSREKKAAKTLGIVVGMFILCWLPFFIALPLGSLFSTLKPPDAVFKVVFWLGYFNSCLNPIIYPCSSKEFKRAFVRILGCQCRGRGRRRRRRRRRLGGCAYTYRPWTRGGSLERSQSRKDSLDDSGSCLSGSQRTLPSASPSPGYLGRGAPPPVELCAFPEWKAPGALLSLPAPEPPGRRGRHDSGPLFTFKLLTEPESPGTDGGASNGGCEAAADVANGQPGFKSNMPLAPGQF

[2] = molecular target: T2, 5-hydroxytryptamine receptor 1A (Homo sapiens, UniProt P08908); test: Binding affinity to 5HT1A
T2 sequence (P08908 whole entry): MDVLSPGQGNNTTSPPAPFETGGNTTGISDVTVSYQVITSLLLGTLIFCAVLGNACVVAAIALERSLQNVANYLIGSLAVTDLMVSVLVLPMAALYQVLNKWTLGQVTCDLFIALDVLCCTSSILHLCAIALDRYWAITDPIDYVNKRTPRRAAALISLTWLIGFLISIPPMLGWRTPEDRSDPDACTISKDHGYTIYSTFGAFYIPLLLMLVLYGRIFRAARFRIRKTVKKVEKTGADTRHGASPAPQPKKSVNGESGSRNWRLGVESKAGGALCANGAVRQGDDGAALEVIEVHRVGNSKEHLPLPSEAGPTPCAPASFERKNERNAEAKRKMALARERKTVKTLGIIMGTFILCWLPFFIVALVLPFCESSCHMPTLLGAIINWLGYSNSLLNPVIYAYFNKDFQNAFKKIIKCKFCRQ

[3] = organism: Homo sapiens; test: Selectivity for 5HT1A over adrenergic alpha-1 receptor
Procedure, shortened: (§1)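 Selectivity is the ratio of Ki at 5-HT1A, D1 or D2 to Ki at α1. Ki values are means (±SD) of three separate experiments.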

[4] = molecular target: D(1A) dopamine receptor (Homo sapiens, UniProt P21728); test: Binding affinity to dopamine D1 receptor
[5] = molecular target: D(2) dopamine receptor (Homo sapiens, UniProt P14416); test: Binding affinity to dopamine D2 receptor
[6] = organism: Homo sapiens; test: Selectivity for dopamine D1 over adrenergic alpha-1 receptor; procedure, shortened: as §1
[7] = Selectivity for dopamine D2 over adrenergic alpha-1 receptor; procedure, shortened: as §1

Chain of D(2) dopamine receptor (P14416 whole entry): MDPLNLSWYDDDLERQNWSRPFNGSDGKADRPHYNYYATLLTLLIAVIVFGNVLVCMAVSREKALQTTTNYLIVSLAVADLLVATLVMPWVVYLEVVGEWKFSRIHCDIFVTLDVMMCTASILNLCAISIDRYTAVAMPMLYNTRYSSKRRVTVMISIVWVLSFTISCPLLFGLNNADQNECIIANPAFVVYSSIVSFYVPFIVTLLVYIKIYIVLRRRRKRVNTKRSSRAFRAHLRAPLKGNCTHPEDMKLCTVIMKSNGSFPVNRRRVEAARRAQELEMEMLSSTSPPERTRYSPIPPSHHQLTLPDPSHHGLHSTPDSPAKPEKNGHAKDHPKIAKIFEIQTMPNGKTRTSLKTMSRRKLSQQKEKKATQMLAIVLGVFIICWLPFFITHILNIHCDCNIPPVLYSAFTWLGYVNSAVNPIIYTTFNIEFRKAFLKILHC
Chain of D(1A) dopamine receptor (P21728 whole entry): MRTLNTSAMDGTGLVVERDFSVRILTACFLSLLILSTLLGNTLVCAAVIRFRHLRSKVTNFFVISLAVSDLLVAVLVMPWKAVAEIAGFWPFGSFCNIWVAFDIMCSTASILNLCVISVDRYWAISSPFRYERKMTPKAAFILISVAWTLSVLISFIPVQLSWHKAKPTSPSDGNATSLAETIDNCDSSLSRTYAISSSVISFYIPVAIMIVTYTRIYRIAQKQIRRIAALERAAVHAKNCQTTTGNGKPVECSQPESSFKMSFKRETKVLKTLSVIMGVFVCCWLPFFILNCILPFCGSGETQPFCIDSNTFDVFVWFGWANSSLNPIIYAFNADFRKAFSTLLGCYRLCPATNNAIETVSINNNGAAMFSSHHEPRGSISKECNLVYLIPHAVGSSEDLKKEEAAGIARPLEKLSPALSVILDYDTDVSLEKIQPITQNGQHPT

Row | Ki [1] | Ki [2] | Ratio Ki [3] | Ki [4] | Ki [5] | Ratio Ki [6] | Ratio Ki [7] | Compound
1 | 2.18 nM | 19.1 nM | 8.8 | – | – | – | – | COc1ccccc1N1CCN(CCn2c(=O)[nH]c3[nH]c(-c4ccccc4Cl)cc3c2=O)CC1
2 | 6.28 nM | 64.9 nM | 10 | 567 nM | 356 nM | 90 | 57 | O=c1[nH]c2[nH]c(-c3ccccc3Cl)cc2c(=O)n1CCN1CCN(c2ccccc2Cl)CC1
3 | 5.47 nM | 113 nM | 21 | – | – | – | – | COc1ccc(-c2cc3c(=O)n(CCN4CCN(c5ccccc5OC)CC4)c(=O)[nH]c3[nH]2)cc1
4 | 1.63 nM | 157 nM | 97 | – | – | – | – | COc1ccccc1-c1cc2c(=O)n(CCN3CCN(c4ccccc4OC)CC3)c(=O)[nH]c2[nH]1
5 | 3.32 nM | 1030 nM | 310 | 8550 nM | 363 nM | > 2500 | 109 | COc1ccccc1-c1cc2c(=O)n(CCN3CCN(c4ccccc4Cl)CC3)c(=O)[nH]c2[nH]1
6 | 2.8 nM | 1450 nM | 518 | 1040 nM | 627 nM | 371 | 224 | Cc1ccccc1-c1cc2c(=O)n(CCN3CCN(c4ccccc4Cl)CC3)c(=O)[nH]c2[nH]1
7 | 1.99 nM | 122 nM | 61 | – | – | – | – | COc1ccccc1N1CCN(CCn2c(=O)[nH]c3[nH]c(-c4ccccc4)cc3c2=O)CC1
8 | 4.71 nM | 1540 nM | 327 | 516 nM | 137 nM | 110 | 29 | O=c1[nH]c2[nH]c(-c3ccccc3)cc2c(=O)n1CCN1CCN(c2ccccc2Cl)CC1
9 | 1.19 nM | 295 nM | 248 | – | – | – | – | COc1ccccc1N1CCN(CCn2c(=O)[nH]c3[nH]c(-c4ccccc4C)cc3c2=O)CC1
10 | 4.97 nM | 333 nM | 67 | – | – | – | – | COc1ccccc1N1CCN(CCn2c(=O)[nH]c3[nH]c(-c4ccc(C)cc4)cc3c2=O)CC1
11 | 4.08 nM | 401 nM | 98 | – | – | – | – | COc1ccccc1N1CCN(CCn2c(=O)[nH]c3[nH]c(-c4ccc(Cl)cc4)cc3c2=O)CC1
